IDH1 mut inh: inhibitors of IDH1 R132H reductase, primary screen, biochemical, plate reader, single point | AID 624101, 2012 | inhibition, % at 10 µM | Isocitrate dehydrogenase [NADP] cytoplasmic (Homo sapiens), O75874 | diaphorase/resazurin fluorescence, 60 min | 0.18% of 70,000 active; in the data active = inhibition above about 34%; inconclusive = no clear call, values can overlap the other calls; inactive = below about 11%
GASC1 inh: inhibitors of GASC-1 (KDM4C) histone demethylase, primary screen, biochemical, single concentration HTS; Lysine-specific demethylase 4C (Homo sapiens), Q9H3R0; GST-KDM4C 2-372, H3K9me3 peptide, LANCE TR-FRET; inhibition, % at 12.5 µM; 0.15% of 96,000 active; AID 720574, 2013;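 active = mean replicate inhibition above about 25%, with at least 55% of replicates also reaching it, limit read from the data, passing the limit was not always enough; inconclusive = only one of those two conditions met; inactive = neither condition met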
Target sequence (Q9H3R0 2-372 limits assumed): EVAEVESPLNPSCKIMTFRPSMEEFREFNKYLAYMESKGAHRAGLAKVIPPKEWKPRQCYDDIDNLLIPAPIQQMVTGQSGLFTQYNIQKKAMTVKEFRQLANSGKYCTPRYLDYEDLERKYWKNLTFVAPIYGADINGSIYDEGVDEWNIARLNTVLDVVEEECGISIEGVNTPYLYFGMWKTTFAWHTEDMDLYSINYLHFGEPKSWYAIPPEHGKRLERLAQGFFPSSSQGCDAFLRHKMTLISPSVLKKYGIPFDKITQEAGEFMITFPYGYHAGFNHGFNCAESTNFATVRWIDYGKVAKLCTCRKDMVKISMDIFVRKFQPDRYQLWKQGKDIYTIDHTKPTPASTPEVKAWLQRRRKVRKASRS
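material = GST-tagged GASC-1 (JMJD2C) catalytic fragment, aa 2-372 | amount = enzyme final amount 10 nM | medium = HEPES buffer, pH 7.5, plus ascorbate | also added = H3K9me3 peptide substrate, Fe(II), 2-oxoglutarate | dosing = single dose | times = 30 min demethylation and 1 h detection at room temperature | detection = LANCE TR-FRET | read-out basis = Fall in 671/618 emission ratio as inhibition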
T cruzi growth-1: T. cruzi intracellular proliferation inhibitors, primary screen, cell-based, beta-gal Tulahuen parasites, NIH3T3 host, luminescence; T. cruzi beta-gal in NIH3T3, GalScreen luminescence, 90 h; inhibition, % at 8.34 µM; 5.9% of 77,000 active;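 active = mean inhibition above about 93%, with at least 55% of replicates each passing it, limit read from the data, passing the limit was not always enough; inconclusive = only one of those two conditions holds; inactive = neither condition holds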
T cruzi growth-2: T. cruzi intracellular proliferation inhibitors, confirmation, cell-based, NIH3T3 host, beta-gal parasite, luminescence, cherry-pick; inhibition, % at 8.35 µM; shares compounds with T cruzi growth-1; T. cruzi beta-gal in NIH3T3, GalScreen luminescence, 90 h; AID 651739, 2012; 72% of 5,600 active;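 active = mean replicate inhibition above about 95% and at least 55% of replicates individually reaching it, limit read from the data; inconclusive = only one of the two criteria is met; inactive = neither criterion is met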
T cruzi growth-3: inhibitors of intracellular T. cruzi replication, confirmation, NIH3T3 host cells, beta-gal parasites, cherry-pick, set 2; shares compounds with T cruzi growth-1; T. cruzi beta-gal in NIH3T3, GalScreen luminescence, 90 h; inhibition, % at 2.09 µM; 21% of 5,600 active;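 active = mean inhibition above about 95%, with at least 55% of replicates also reaching it, limit read from the data; inconclusive = meets just one of the two conditions; inactive = meets neither condition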
NIH3T3 tox: cytotoxicity in mouse NIH/3T3 fibroblasts, confirmation, cytotoxicity control for T. cruzi proliferation inhibitor project, cell-based, cherry-pick, single point; shares compounds with T cruzi growth-1; 14% of 5,600 active; NIH/3T3 viability, CellTiter-Glo ATP luminescence, 90 h; cytotoxicity (signal decrease), % at 8.35 µM; AID 651742, 2012;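 active = mean signal decrease across replicates above about 35% based on untreated-well scatter, with enough replicates individually passing, limit read from the data; inconclusive = no rule stated though some were filed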
3T3 cytotox 2: NIH/3T3 fibroblast cytotoxicity, confirmation, cytotoxicity control, cell-based, cherry-pick, single point, set 2 | shares compounds with T cruzi growth-1 | NIH/3T3 viability, CellTiter-Glo ATP luminescence, 90 h | inhibition, % at 24.9 µM | 56% of 5,600 active | AID 651744, 2012;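 active = mean loss of cell viability signal at or above a set limit, and enough replicates individually reaching it; inconclusive = meets only the mean limit or only the replicate share; inactive = meets neither condition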
Numbers stand for hits; . = inactive; ? = inconclusive; / = no result given. Shown is part of a subset that was picked to be rich in hits.

SMILES	IDH1 mut inh	GASC1 inh	T cruzi growth-1	T cruzi growth-2	T cruzi growth-3	NIH3T3 tox	3T3 cytotox 2
Cc1ccc(S(=O)(=O)N(C)C[C@@H]2OCCCC[C@H](C)Oc3ccc(NC(=O)Nc4ccc(F)cc4)cc3C(=O)N([C@@H](C)CO)C[C@@H]2C)cc1	.	.	/	/	/	/	/
COc1ccc(OC(C)C(=O)Nc2cc(C)c(Cl)cc2OC)cc1 (stereo not given)	.	/	/	/	/	/	/
C[C@@H]1CN([C@@H](C)CO)C(=O)c2cccc(NC(=O)Nc3ccc(C(F)(F)F)cc3)c2O[C@H]1CN(C)C(=O)Nc1cccc2ccccc12	.	.	.	/	/	/	/
CC(C)CC#Cc1ccc2c(c1)O[C@H](CN(C)C(=O)C1CC1)[C@H](C)CN([C@@H](C)CO)S2(=O)=O	/	.	.	/	/	/	/
Cc1ccc(NC(=O)Cn2cnc3ccccc3c2=O)cc1C	.	/	/	/	/	/	/
OC[C@H]1[C@H](c2ccc(C#CC3(O)CCCC3)cc2)[C@@H]2CN(Cc3cccnc3)CCCCN12	/	.	108	98	.	.	.
C[C@@H]1CN([C@@H](C)CO)C(=O)c2cc(NS(=O)(=O)c3ccc(F)cc3)ccc2O[C@@H](C)CCCCO[C@H]1CN(C)S(=O)(=O)c1ccc(F)cc1	.	.	113	107	.	.	.
C[C@@H]1CN([C@H](C)CO)S(=O)(=O)c2ccc(-c3cncnc3)cc2O[C@@H]1CN(C)Cc1ccncc1	.	.	.	/	/	/	/
OC[C@H]1[C@H](c2ccc(C#CC3CC3)cc2)[C@H]2CN(CCC(F)(F)F)CCCCN21	/	/	98.4	110.6	.	.	105.9
Cc1noc(C)c1NC(=O)Nc1ccc2c(c1)C(=O)N(C)[C@H]1CC[C@H](CC(=O)N[C@H]3CCN(Cc4ccccc4)C3)O[C@@H]1CO2	/	.	.	/	/	/	/
CC(C)C#Cc1ccc([C@H]2[C@@H](C#N)N(C(=O)C3CCC3)[C@@H]2CO)cc1	/	.	.	/	/	/	/
CCN(C[C@H]1N[C@@H](CO)[C@@H]1c1ccc(C2=CCCC2)cc1)C(=O)c1ccncc1	/	.	105.1	98.0	.	.	55.0
CNC[C@H]1OCc2cn(nn2)CCCC(=O)N([C@H](C)CO)C[C@H]1C	.	.	?	.	.	.	.
CO[C@H]1CN(C)C(=O)c2cc(NC(=O)NC(C)C)ccc2OC[C@@H](C)N(Cc2ccccn2)C[C@@H]1C	.	.	.	/	/	/	/
COc1ccc([N+](=O)[O-])cc1NC(=O)CN(C)S(=O)(=O)c1ccc(C)cc1	.	/	/	/	/	/	/
CS(=O)(=O)Nc1ccc2c(c1)[C@H]1C[C@@H](CC(=O)NCc3ccc(Cl)cc3)O[C@@H](CO)[C@H]1O2	.	.	.	/	/	/	/
CN(C)C(=O)c1cccc(-c2ccc([C@@H]3[C@@H](CO)N4CCCCN(C(=O)C5CCCC5)C[C@H]34)cc2)c1	/	/	.	/	/	/	/
O=C(C[C@@H]1CC[C@@H]2[C@H](COC[C@H](O)CN2C(=O)Nc2ccc(C(F)(F)F)cc2)O1)NCCc1ccncc1	/	.	.	/	/	/	/
C[C@@H]1CN([C@H](C)CO)C(=O)c2cc(NC(=O)C3CCCCC3)ccc2O[C@@H](C)CCCCO[C@@H]1CN(C)Cc1ccc(C(=O)O)cc1	.	.	.	/	/	/	/
C[C@@H]1CN([C@H](C)CO)S(=O)(=O)c2ccc(-c3ccc(F)cc3)cc2O[C@H]1CN(C)C(=O)Nc1ccc(F)cc1	/	.	114	106	.	38	74
C[C@@H]1CN([C@H](C)CO)C(=O)c2cc(C#Cc3ccccc3F)cnc2O[C@H]1CN(C)S(=O)(=O)c1ccccc1	.	.	126	109	.	?	35
CCCNC(=O)N1CC2(CCN(Cc3nccs3)CC2)c2c([nH]c3cc(OC)ccc23)[C@H]1CO	/	.	/	/	/	/	/
C[C@@H]1CN([C@@H](C)CO)S(=O)(=O)c2ccc(-c3cncnc3)cc2O[C@H]1CN(C)Cc1ccncc1	.	.	.	/	/	/	/
CN(C)CC(=O)N1CCCCN2[C@H](CO)[C@@H](c3ccc(/C=C/c4ccccc4)cc3)[C@@H]2C1	/	.	.	/	/	/	/
Cc1ccc(S(=O)(=O)Nc2ccc3c(c2)C(=O)N([C@@H](C)CO)C[C@@H](C)[C@H](CN(C)S(=O)(=O)c2c(C)noc2C)OCCCC[C@@H](C)O3)cc1	/	.	.	/	/	/	/
SMILES	IDH1 mut inh	GASC1 inh	T cruzi growth-1	T cruzi growth-2	T cruzi growth-3	NIH3T3 tox	3T3 cytotox 2
CN1CCCCN2[C@@H](CO)[C@@H](c3ccc(/C=C/c4ccccc4)cc3)[C@@H]2C1	/	.	.	/	/	/	/
CNC[C@H]1Oc2cc(C#CCC3CCCC3)ccc2S(=O)(=O)N([C@H](C)CO)C[C@H]1C	.	.	?	98	.	?	106
CC(C)CC#Cc1ccc2c(c1)O[C@H](CN(C)C(=O)Cc1ccccc1)[C@H](C)CN([C@@H](C)CO)S2(=O)=O	.	.	121.0	99.2	.	.	99.8
COc1cccc(S(=O)(=O)Nc2ccc3c(c2)[C@H]2C[C@H](CC(=O)NC4CCCCC4)O[C@H](CO)[C@H]2O3)c1	.	.	124	?	.	.	.
COc1cccc(S(=O)(=O)Nc2ccc3c(c2)[C@H]2C[C@@H](CC(=O)NC4CCCCC4)O[C@H](CO)[C@H]2O3)c1	?	/	.	/	/	/	/
C[C@@H]1CN([C@@H](C)CO)C(=O)CCCn2cc(nn2)CO[C@H]1CN(C)C(=O)c1ccc(N2CCN(C)CC2)cc1	.	.	?	.	.	.	.
C[C@@H](O)C#Cc1ccc([C@H]2[C@@H](CO)N3CCCCN(S(=O)(=O)Cc4ccccc4)C[C@@H]23)cc1	/	.	.	/	/	/	/
CCCC(=O)Nc1ccc2c(c1)OC[C@@H](C)N(C(=O)c1ccncc1)C[C@@H](C)[C@@H](OC)CN(C)C2=O	.	.	.	/	/	/	/
COc1ccc(S(=O)(=O)N(C)C[C@H]2OCCCC[C@H](C)Oc3ccc(NC(=O)NC4CCCCC4)cc3C(=O)N([C@H](C)CO)C[C@@H]2C)cc1	.	.	104.4	112.1	.	.	.
C[C@H](CO)N1C[C@H](C)[C@@H](CN(C)Cc2ccc(C(F)(F)F)cc2)OCCCC[C@H](C)Oc2ccc(NC(=O)Nc3ccc4c(c3)OCO4)cc2C1=O	.	.	.	/	/	/	/
